Screening results: PubChem, several laboratories
Sampled rows, rich in hits. Any-hit rate of the full collection: about 1.9%.
CR mimetic SO = reduction of superoxide in aged yeast, primary screen, HTS; superoxide response (% of plate mean), % at 10 µM; hit rate 0.18% among 330,000; S. cerevisiae aged cells, superoxide DHE fluorescence; stronger effect = lower value;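 active means superoxide response under a set limit, about three screen SD below normal, cut at about 65% in these data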;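 further: yeast aged for seven days with compound at 30 °C before DHE staining; 100% = average MFI of all compound-treated wells on the plate with controls excluded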
Rce1 inh = yeast Rce1p protease inhibitors, primary screen, biochemical, fluorescence, cell-free homogeneous | yeast membranes, quenched prenylated peptide cleavage fluorescence | calls only | hit rate 0.27% among 290,000;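 active means fall in fluorescence gain of 50% or more versus controls, with final raw signal at or below 3038400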;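 further: plate controls were neutral control wells for no effect and wells lacking membranes for full effect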
UCH37 inh = inhibitors of human UCH37 deubiquitinase, primary screen, biochemical, Ub-AMC cleavage, fluorescence | purified proteasome/UCH37 | inhibition, % (no concentration beside the values) | hit rate 0.33% among 330,000;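 active means mean inhibition over replicate wells above about 20%, limit read from the data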;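 further: 0% = compound-free wells with enzyme and 100% = wells lacking proteasome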
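Signal – fluorescence, ex 355 nm, em 460 nm · System – Proteasome-bound UCH37 · Input – 0.15 nM proteasome as dispensed · Timing – 30 min preincubation with enzyme, 25 min cleavage at room temperature · Read-out basis – percent inhibition of cleavage signal versus uninhibited and no-proteasome wells · Medium – Tris-HCl pH 7.4 with ATP-MgCl2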
PG9 Ab binder = binders of HIV-1 gp120 antibody PG9, primary screen, biochemical, TR-FRET | HIV-1 gp120 / PG9 antibody interaction | TR-FRET gp120-PG9 antibody binding | inhibition, % at 6.7 µM | hit rate 0.43% among 360,000 | AID 624416, 2012; in the data active means inhibition above about 8.5%
MIN6 prolif-1 = inducers of MIN6 beta-cell proliferation, primary screen, ATP luminescence, uHTS | MIN6 cells proliferation, ATPlite luminescence, 48 h; cells starved in 0.2% serum; 100% = growth in 10% serum | proliferation, % at 10 µM | hit rate 0.29% among 330,000 | AID 2380, 2010;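 active means compounds whose signal lies at least 3.5 SD above the mean of all wells on their plate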;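 further: 0% = DMSO-treated cells in low-serum medium and 100% = 10% serum control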
Rev-erbA mod = modulators of Rev-erb alpha DNA binding, primary screen, biochemical, FITC-DNA, fluorescence polarization, uHTS | Nuclear receptor subfamily 1 group D member 1 (Homo sapiens), P20393 | hit rate 0.79% among 370,000 | activity, % at 10 µM | Rev-erbα–FITC-DNA binding, 90 min;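 active means activity above about 14%, limit read from the data; passing the limit was not always enough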;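 further: 0% = DMSO wells with 35 nM protein and 100% = DMSO wells with 750 nM protein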
Target sequence (P20393 whole entry, looked up): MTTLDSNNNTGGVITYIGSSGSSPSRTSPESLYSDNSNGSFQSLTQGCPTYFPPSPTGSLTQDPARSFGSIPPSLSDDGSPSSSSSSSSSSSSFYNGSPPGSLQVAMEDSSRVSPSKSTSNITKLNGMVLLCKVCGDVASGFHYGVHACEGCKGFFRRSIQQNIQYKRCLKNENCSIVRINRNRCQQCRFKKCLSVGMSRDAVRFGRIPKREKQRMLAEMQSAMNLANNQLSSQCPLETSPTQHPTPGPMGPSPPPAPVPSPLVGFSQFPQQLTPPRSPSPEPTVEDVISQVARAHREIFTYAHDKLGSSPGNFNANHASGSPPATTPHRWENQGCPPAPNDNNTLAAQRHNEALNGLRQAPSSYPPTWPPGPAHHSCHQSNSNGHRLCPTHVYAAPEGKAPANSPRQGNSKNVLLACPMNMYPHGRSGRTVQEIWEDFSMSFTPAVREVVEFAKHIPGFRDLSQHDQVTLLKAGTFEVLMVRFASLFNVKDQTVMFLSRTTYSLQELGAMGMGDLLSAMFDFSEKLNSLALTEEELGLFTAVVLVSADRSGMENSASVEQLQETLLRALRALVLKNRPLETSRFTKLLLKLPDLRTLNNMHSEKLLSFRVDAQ
MIN6 prolif-2 = inducers of beta-cell proliferation in MIN6, confirmation, MIN6 cells, mouse; shares compounds with MIN6 prolif-1; ATPlite luminescence, 48 h; cells kept in 0.2% serum; scaled between 0.2% and 10% serum; proliferation increase, % at 50 µM; 920 tested, under 10 active;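 active means proliferation increase above 40% at any of the four tested concentrations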
* = called active by the depositor.

Results for Cc1nc(N)c(C#N)c(-c2cccnc2)c1C ?
CR mimetic SO: 96; Rce1 inh: inactive; UCH37 inh: -6; PG9 Ab binder: -1; MIN6 prolif-1: 9.6*; MIN6 prolif-2: 10

How did CCOC(=O)C(C#N)=c1sc(=C2C=Cc3ccccc3N2CC)c(=O)n1CC do in these assays?
UCH37 inh: 2

What do the screens show for `COc1ccc(-c2noc(COc3ccc4c(c3)OCO4)n2)cc1OC`?
CR mimetic SO: 102; Rce1 inh: inactive; UCH37 inh: 0; PG9 Ab binder: 0; MIN6 prolif-1: 11*; Rev-erbA mod: 4; MIN6 prolif-2: 1

How did CCc1nc2ccccc2c(C(=O)Nc2cc(C)ccc2C)c1C do in these assays?
CR mimetic SO: 97; Rce1 inh: inactive; UCH37 inh: 0; PG9 Ab binder: -1; MIN6 prolif-1: 5.8*; Rev-erbA mod: 0; MIN6 prolif-2: -2

Results for CCOc1ccccc1NC(=O)N1CCC(NC(=O)c2ccccc2C)CC1 ?
CR mimetic SO: 88; Rce1 inh: inactive; UCH37 inh: 6; PG9 Ab binder: 1; MIN6 prolif-1: 7.8*; Rev-erbA mod: 3; MIN6 prolif-2: 2

How did CCC(=NNC(=S)NC(C)C)c1ccc(OC(F)F)cc1 do in these assays?
UCH37 inh: 2

How did O=C(NC1CCS(=O)(=O)C1)c1c(NC(=O)C2COc3ccccc3O2)sc2c1CCCC2 (centres undefined) do in these assays?
CR mimetic SO: 95; Rce1 inh: inactive; UCH37 inh: 5; PG9 Ab binder: 1; MIN6 prolif-1: -3; Rev-erbA mod: 3

Results for Cc1ccc(C=NNC(=O)CNC(=O)C23CC4CC(CC(C4)C2)C3)o1 ?
UCH37 inh: 2

What do the screens show for `O=C1CCCCCCC1Sc1ccccc1[N+](=O)[O-]` (centres undefined)?
CR mimetic SO: 99; Rce1 inh: inactive; UCH37 inh: 7; PG9 Ab binder: -1; MIN6 prolif-1: 6.2*; Rev-erbA mod: 4; MIN6 prolif-2: -4

Results for COc1ccc(C=Nn2cnc3c([nH]c4ccc(C)cc43)c2=O)cc1CN1CCCC1 ?
UCH37 inh: 0

What do the screens show for `CNc1nc(Nc2ccccc2)nc(OCC(F)(F)F)n1`?
CR mimetic SO: 92; Rce1 inh: inactive; UCH37 inh: 4; PG9 Ab binder: -3; MIN6 prolif-1: 7.0*; Rev-erbA mod: -2; MIN6 prolif-2: 1

What do the screens show for `CC(=NNC(=O)COc1c(C)cccc1C)c1cccs1`?
UCH37 inh: -1

How did Cc1cc(C(C)(C)C)ccc1OCC(=O)NN=Cc1c(C)n(C)n(-c2ccccc2)c1=O do in these assays?
UCH37 inh: 3

Results for CC(C)CC1=NC(C(F)(F)F)(C(F)(F)F)c2c(n(CC(C)C)c(=O)[nH]c2=O)N1 ?
CR mimetic SO: 95; Rce1 inh: inactive; PG9 Ab binder: 1; MIN6 prolif-1: 6.6*; Rev-erbA mod: 0; MIN6 prolif-2: 0

How did C=CCn1c(-c2cccc(OC)c2)nc2nc3ccccc3nc21 do in these assays?
CR mimetic SO: 108; Rce1 inh: inactive; UCH37 inh: 3; PG9 Ab binder: 0; MIN6 prolif-1: 9.1*; Rev-erbA mod: -1; MIN6 prolif-2: -3

What do the screens show for `CC1(C)CC2CC(C)(CN2C(=O)COC(=O)c2cccc([N+](=O)[O-])c2)C1` (centres undefined)?
CR mimetic SO: 92; PG9 Ab binder: -3; MIN6 prolif-1: 7.4*; Rev-erbA mod: 6; MIN6 prolif-2: -1

Results for Cc1cc(C)c2c(c1)C(=NNC(=O)c1cc(C)oc1C)CCC2 ?
UCH37 inh: 2

Results for NC(=O)NN=Cc1cc(F)cc(F)c1 ?
UCH37 inh: 5

Results for COC(=O)C1CCN(C(=O)c2oc3c(Cl)cc(C)cc3c2C)CC1 ?
CR mimetic SO: 96; Rce1 inh: inactive; UCH37 inh: 3; PG9 Ab binder: -2; MIN6 prolif-1: 12*; Rev-erbA mod: -2; MIN6 prolif-2: -6

Results for CCN(CC)S(=O)(=O)c1cccc(-c2nnc(SCC(=O)c3cc(C)n(C)c3C)o2)c1 ?
CR mimetic SO: 104; Rce1 inh: inactive; UCH37 inh: 2; PG9 Ab binder: 1; MIN6 prolif-1: 12*; Rev-erbA mod: -2; MIN6 prolif-2: 1

How did O=C(CCOc1ccccc1)Nc1nnc(-c2ccc3c(c2)OCCO3)o1 do in these assays?
CR mimetic SO: 104; Rce1 inh: inactive; UCH37 inh: 1; PG9 Ab binder: 2; MIN6 prolif-1: -3; Rev-erbA mod: 6

Results for CCN1CN(CCc2ccccc2)CNC1=S ?
CR mimetic SO: 114; Rce1 inh: inactive; UCH37 inh: 3; PG9 Ab binder: 2; MIN6 prolif-1: 9.3*; Rev-erbA mod: 3; MIN6 prolif-2: -3

How did CC(C)CCN(CCC(C)C)CC(O)Cn1c2ccccc2c(=O)c2ccccc21 (centres undefined) do in these assays?
CR mimetic SO: 106; Rce1 inh: inactive; UCH37 inh: -270; PG9 Ab binder: -1; MIN6 prolif-1: -2; Rev-erbA mod: 4

What do the screens show for `c1cncc(CNc2ncnc3ccc(-c4ccoc4)cc23)c1`?
CR mimetic SO: 138; UCH37 inh: -3; PG9 Ab binder: -1; MIN6 prolif-1: 16*; Rev-erbA mod: -3; MIN6 prolif-2: 1

How did CCc1ccc(NC(=O)C2=CC=CN3CCS(=O)(=O)N=C23)cc1 do in these assays?
CR mimetic SO: 97; UCH37 inh: 7; PG9 Ab binder: -1; MIN6 prolif-1: 11*; Rev-erbA mod: -3; MIN6 prolif-2: -4

Results for CC(C)(C)OC(=O)[C@H](Cc1ccccc1)NC(=O)c1nc[nH]c1C(=O)NCc1ccccc1 ?
CR mimetic SO: 102; Rce1 inh: inactive; UCH37 inh: 1; PG9 Ab binder: 0; MIN6 prolif-1: -9; Rev-erbA mod: 5

How did COc1cccc(CNC(=O)c2nnn(CC(=O)Nc3ccc4c(c3)OCO4)c2N)c1 do in these assays?
CR mimetic SO: 104; Rce1 inh: inactive; UCH37 inh: 0; PG9 Ab binder: 0; MIN6 prolif-1: -1; Rev-erbA mod: -4
